Reference: ChEMBL document CHEMBL1127623, “Synthesis and structure-activity relationships of the novel homopropargylamine antimycotics” (1994)
Converted amounts (≈) assume the structure as drawn.

Experiments:
[1] = tested on: Aspergillus fumigatus; test: Tested in vitro for minimum inhibitory concentration against Aspergillus fumigatus; type: functional
In short: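 Tube dilution in Sabouraud's dextrose broth (pH 6.5). Compounds were dissolved in DMSO and serially diluted in medium. The inoculum was harvested by spatula from Kimmig agar cultures grown 21 days at 30 °C. Tubes were read after 72 h at 30 °C. MIC was the lowest concentration with no macroscopically detectable growth.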

[2] = tested on: Candida albicans; test: Tested in vitro for minimum inhibitory concentration against candida albicans 124; type: functional
In short: (§1)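 Yeast broth dilution in malt extract broth (pH 4.8) in glass tubes, with compounds in DMSO serially diluted in medium. Blastospores came from cultures shaken about 30 h at 37 °C in yeast nitrogen base. Growth was read after 48 h at 30 °C. MIC was the lowest concentration without macroscopically visible growth.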

[3] = tested on: Candida parapsilosis; test: Tested in vitro for minimum inhibitory concentration against candida parapsilosis 39; type: functional; settings: Lodderomyces parapsilosis; in short: as §1
[4] = tested on: Microsporum canis; test: Tested in vitro for minimum inhibitory concentration against microsporum canis; type: functional
In short: (§2)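 Serial dilutions were made from DMSO solutions into Sabouraud's dextrose broth (pH 6.5) in glass tubes. Inoculum was taken by spatula from Kimmig agar cultures grown 21 days at 30 °C. Incubation was 7 days at 30 °C. MIC was the lowest concentration at which growth was macroscopically undetectable.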

[5] = tested on: Sporothrix schenckii; test: Tested in vitro for minimum inhibitory concentration against sporothrix schenck ii; type: functional; in short: as §2
[6] = tested on: Candida albicans; test: Tested in vitro for minimum inhibitory concentration against candida albicans 9; type: functional; in short: as §1
[7] = tested on: Trichophyton mentagrophytes; test: Tested in vitro for minimum inhibitory concentration against Trichophyton mentagrophytes

CN(CC#CC(C)(C)C)CCc1cccc2ccccc12
MIC [1]: > 50 µg/mL | MIC [2]: 100 µg/mL (≈ 358 µM) | MIC [3]: 50 µg/mL (≈ 179 µM) | MIC [4]: 1.56 µg/mL (≈ 5.58 µM) | MIC [5]: 6.25 µg/mL (≈ 22.4 µM) | MIC [6]: 50 µg/mL (≈ 179 µM) | MIC [7]: 1.56 µg/mL (≈ 5.58 µM)

CN(C/C=C/C#CC(C)(C)C)Cc1cccc2ccccc12 [TERBINAFINE]
MIC [1]: 0.8 µg/mL (≈ 2.75 µM) | MIC [2]: 25 µg/mL (≈ 85.8 µM) | MIC [3]: 0.8 µg/mL (≈ 2.75 µM) | MIC [4]: 0.006 µg/mL (≈ 0.0206 µM) | MIC [5]: 0.4 µg/mL (≈ 1.37 µM) | MIC [6]: 6.25 µg/mL (≈ 21.4 µM) | MIC [7]: 0.003 µg/mL (≈ 0.0103 µM)

CN(CCC#CC(C)(C)C)Cc1cccc2ccccc12
MIC [1]: 0.1 µg/mL (≈ 0.358 µM) | MIC [2]: 50 µg/mL (≈ 179 µM) | MIC [3]: 1.56 µg/mL (≈ 5.58 µM) | MIC [4]: 0.01 µg/mL (≈ 0.0358 µM) | MIC [5]: 3.13 µg/mL (≈ 11.2 µM) | MIC [6]: 50 µg/mL (≈ 179 µM) | MIC [7]: 0.006 µg/mL (≈ 0.0215 µM)

CC(C#CC(C)(C)C)CN(C)Cc1cccc2ccccc12 (configuration not stated)
MIC [1]: > 200 µg/mL | MIC [2]: > 200 µg/mL | MIC [3]: 200 µg/mL (≈ 682 µM) | MIC [4]: 0.8 µg/mL (≈ 2.73 µM) | MIC [5]: 12.5 µg/mL (≈ 42.6 µM) | MIC [6]: > 200 µg/mL | MIC [7]: 0.8 µg/mL (≈ 2.73 µM)

CCCC(C)(C)C#CCCN(C)Cc1cccc2ccccc12
MIC [1]: 0.05 µg/mL (≈ 0.163 µM) | MIC [2]: 25 µg/mL (≈ 81.3 µM) | MIC [3]: 0.4 µg/mL (≈ 1.3 µM) | MIC [4]: 0.003 µg/mL (≈ 0.00976 µM) | MIC [5]: 1.56 µg/mL (≈ 5.07 µM) | MIC [6]: 12.5 µg/mL (≈ 40.7 µM) | MIC [7]: 0.003 µg/mL (≈ 0.00976 µM)

CN(CCC#CC(C)(C)C)CCc1cccc2ccccc12
MIC [1]: 50 µg/mL (≈ 170 µM) | MIC [2]: 200 µg/mL (≈ 682 µM) | MIC [3]: 100 µg/mL (≈ 341 µM) | MIC [4]: 3.13 µg/mL (≈ 10.7 µM) | MIC [5]: 12.5 µg/mL (≈ 42.6 µM) | MIC [6]: 100 µg/mL (≈ 341 µM) | MIC [7]: 0.8 µg/mL (≈ 2.73 µM)

C=C(C#CC(C)(C)C)CN(C)Cc1cccc2ccccc12
MIC [1]: 50 µg/mL (≈ 172 µM) | MIC [2]: > 200 µg/mL | MIC [3]: 6.25 µg/mL (≈ 21.4 µM) | MIC [4]: 0.5 µg/mL (≈ 1.72 µM) | MIC [5]: 1.56 µg/mL (≈ 5.35 µM) | MIC [6]: > 200 µg/mL | MIC [7]: 0.05 µg/mL (≈ 0.172 µM)

CCN(Cc1cccc2ccccc12)C(=O)OCCC#CC(C)(C)C
MIC [1]: > 200 µg/mL | MIC [2]: > 200 µg/mL | MIC [3]: 25 µg/mL (≈ 74.1 µM) | MIC [4]: 100 µg/mL (≈ 296 µM) | MIC [5]: > 200 µg/mL | MIC [6]: > 200 µg/mL | MIC [7]: 100 µg/mL (≈ 296 µM)

CN(CCC#CC(C)(C)c1ccccc1)Cc1cccc2ccccc12
MIC [1]: 0.2 µg/mL (≈ 0.586 µM) | MIC [2]: 12.5 µg/mL (≈ 36.6 µM) | MIC [3]: 0.4 µg/mL (≈ 1.17 µM) | MIC [4]: 0.006 µg/mL (≈ 0.0176 µM) | MIC [5]: 3.13 µg/mL (≈ 9.17 µM) | MIC [6]: 6.25 µg/mL (≈ 18.3 µM) | MIC [7]: 0.01 µg/mL (≈ 0.0293 µM)

CCC(C)(C)C#CCCN(C)Cc1cccc2ccccc12
MIC [1]: 0.1 µg/mL (≈ 0.341 µM) | MIC [2]: 50 µg/mL (≈ 170 µM) | MIC [3]: 1.56 µg/mL (≈ 5.32 µM) | MIC [4]: 0.01 µg/mL (≈ 0.0341 µM) | MIC [5]: 3.13 µg/mL (≈ 10.7 µM) | MIC [6]: 12.5 µg/mL (≈ 42.6 µM) | MIC [7]: 0.006 µg/mL (≈ 0.0204 µM)

CCN(CCC#CC(C)(C)C)Cc1cccc2ccccc12
MIC [1]: 0.2 µg/mL (≈ 0.682 µM) | MIC [2]: 200 µg/mL (≈ 682 µM) | MIC [3]: 3.13 µg/mL (≈ 10.7 µM) | MIC [4]: 0.02 µg/mL (≈ 0.0682 µM) | MIC [5]: 12.5 µg/mL (≈ 42.6 µM) | MIC [6]: 50 µg/mL (≈ 170 µM) | MIC [7]: 0.05 µg/mL (≈ 0.17 µM)

CC(C)(C)C#CCCOCc1cccc2ccccc12
MIC [1]: 1.56 µg/mL (≈ 5.86 µM) | MIC [2]: > 200 µg/mL | MIC [3]: > 200 µg/mL | MIC [4]: 0.4 µg/mL (≈ 1.5 µM) | MIC [5]: > 200 µg/mL | MIC [6]: 200 µg/mL (≈ 751 µM) | MIC [7]: 0.4 µg/mL (≈ 1.5 µM)

CC(CC#CC(C)(C)C)N(C)Cc1cccc2ccccc12 (configuration not stated)
MIC [1]: > 200 µg/mL | MIC [2]: > 200 µg/mL | MIC [3]: 100 µg/mL (≈ 341 µM) | MIC [4]: 1.56 µg/mL (≈ 5.32 µM) | MIC [5]: > 200 µg/mL | MIC [6]: 200 µg/mL (≈ 682 µM) | MIC [7]: 1.56 µg/mL (≈ 5.32 µM)

CN(CCCC#CC(C)(C)C)Cc1cccc2ccccc12
MIC [1]: 50 µg/mL (≈ 170 µM) | MIC [2]: 200 µg/mL (≈ 682 µM) | MIC [3]: 0.8 µg/mL (≈ 2.73 µM) | MIC [4]: 0.2 µg/mL (≈ 0.682 µM) | MIC [5]: 1.56 µg/mL (≈ 5.32 µM) | MIC [6]: > 200 µg/mL | MIC [7]: 0.05 µg/mL (≈ 0.17 µM)

CN(CC#CC(C)(C)C)Cc1cccc2ccccc12
MIC [1]: > 200 µg/mL | MIC [2]: > 200 µg/mL | MIC [3]: > 200 µg/mL | MIC [4]: 25 µg/mL (≈ 94.2 µM) | MIC [5]: > 200 µg/mL | MIC [6]: 200 µg/mL (≈ 754 µM) | MIC [7]: 12.5 µg/mL (≈ 47.1 µM)

CN(CCCCC#CC(C)(C)C)Cc1cccc2ccccc12
MIC [1]: > 200 µg/mL | MIC [2]: > 200 µg/mL | MIC [3]: > 200 µg/mL | MIC [4]: 25 µg/mL (≈ 81.3 µM) | MIC [5]: > 200 µg/mL | MIC [6]: 200 µg/mL (≈ 650 µM) | MIC [7]: 12.5 µg/mL (≈ 40.7 µM)
